ChEMBL document CHEMBL2424587, “Antiproliferative activity of abietane diterpenoids against human tumor cells” (J Nat Prod, 2013)
Active and inactive are the calls of the source. The calls are words filed in the database; no cut-off is given here.

Assays:
[1] = test system: HL-60; assay: Induction of ROS-mediated cell death in human HL60 cells preincubated for 2 hrs in presence of NAC; format: functional, cell-based
Outline: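 Antioxidant test in HL-60 cells: NAC 10 mM added with the diterpene, or NAC and diterpene preincubated together for 2 h before addition to cells; cell death then measured.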

[2] = test system: HL-60; assay: Induction of apoptosis in human HL60 cells assessed as reduction in mitochondrial membrane potential at 3 uM after 24 hrs by JC-1 staining-based flow cytometry in presence of bongkrekic acid; format: functional, cell-based
Outline: (§1)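 HL-60 cells exposed to 3 μM diterpene for 24 h alongside permeability transition pore inhibitors cyclosporin A (25 μM, 24 h) or bongkrekic acid (25−50 μM, 24 h). Apoptosis was scored by flow cytometry. Mitochondrial membrane potential was read by JC-1 fluorescence on flow cytometry.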

[3] = test system: HL-60; assay: Induction of apoptosis in human HL60 cells assessed as reduction in mitochondrial membrane potential at 3 uM after 24 hrs by JC-1 staining-based flow cytometry; format: functional, cell-based
Outline: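 ΔΨm in HL-60 cells after 24 h at 3 μM assessed by JC-1 fluorescence on flow cytometry; two separate experiments, each in triplicate.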

[4] = test system: HL-60; assay: Induction of apoptosis in human HL60 cells assessed as reduction in mitochondrial membrane potential at 3 uM after 24 hrs by JC-1 staining-based flow cytometry in presence of cyclosporin A; format: functional, cell-based; outline: as §1
[5] = test system: HL-60; assay: Induction of apoptosis in human HL60 cells assessed as release of Smac/DIABLO to cytosolic fraction by Western blotting analysis; format: functional, cell-based
[6] = test system: HL-60; assay: Induction of apoptosis in human HL60 cells assessed as release of AIF to cytosolic fraction by Western blotting analysis; format: functional, cell-based
[7] = test system: HL-60; assay: Induction of apoptosis in human HL60 cells assessed as release of cytochrome c to cytosolic fraction by Western blotting analysis; format: functional, cell-based
[8] = test system: HL-60; assay: Induction of apoptosis in human HL60 cells assessed as hypodiploid cells after 24 hrs by flow cytometry in presence of caspase-8 inhibitor Z-IETD-FMK; format: functional, cell-based
Outline: (§2)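 HL-60 cells pretreated 1 h with caspase inhibitor, then given diterpene for 24 h; hypodiploid cells counted by flow cytometry; mean ± SE of three independent experiments in triplicate.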

[9] = test system: HL-60; assay: Induction of apoptosis in human HL60 cells at 3 uM after 24 hrs by flow cytometry in presence of Z-VAD-FMK; format: functional, cell-based
Outline: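 HL-60 cells pretreated with pancaspase inhibitor Z-VAD-FMK (100 μM), then given diterpene (3 μM) for 24 h. Hypodiploid (sub-G1) apoptotic cells were counted by flow cytometry. Mean ± SE of three independent experiments, each in triplicate.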

[10] = test system: HL-60; assay: Induction of apoptosis in human HL60 cells after 24 hrs by flow cytometry in presence of caspase-9 inhibitor Z-LEHD-FMK; format: functional, cell-based; outline: as §2
[11] = test system: HL-60; assay: Induction of apoptosis in human HL60 cells assessed as hypodiploid cells at 3 uM by flow cytometry; format: functional, cell-based; conditions: TDE = time-dependent effect
[12] = test system: HL-60; assay: Cytotoxicity against human HL60 cells overexpressing neomycin-resistant gene after 72 hrs by MTT assay; format: functional, cell-based
[13] = test system: HL-60; assay: Induction of apoptosis in human HL60 cells assessed as PARP cleavage at 3 uM after 24 hrs by immunoblotting analysis; format: functional, cell-based
Outline: (§3)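 HL-60 cells treated 24 h with 3 μM; immunoblots of lysates probed with antibodies that recognize both pro-caspases and cleaved caspases, and for PARP.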

[14] = test system: HL-60; assay: Induction of apoptosis in human HL60 cells assessed as procaspase-3 cleavage at 3 uM after 24 hrs by immunoblotting analysis; format: functional, cell-based; outline: as §3
[15] = test system: HL-60; assay: Induction of apoptosis in human HL60 cells assessed as procaspase-4 cleavage at 3 uM after 24 hrs by immunoblotting analysis; format: functional, cell-based; outline: as §3
[16] = test system: HL-60; assay: Induction of apoptosis in human HL60 cells assessed as procaspase-6 cleavage at 3 uM after 24 hrs by immunoblotting analysis; format: functional, cell-based; outline: as §3
[17] = test system: HL-60; assay: Induction of apoptosis in human HL60 cells assessed as late apoptotic cells at 3 uM after 24 hrs by AnnexinV-FITC/propidium iodide staining-based flow cytometry (reference value: 3.1%); format: functional
Outline: (§4)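 HL-60 cells given 3 μM for 24 h, stained with annexin V-FITC and propidium iodide, and analysed by flow cytometry; annexin+/PI− cells scored as early apoptotic and double-positive cells as late; three separate experiments.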

[18] = test system: HL-60; assay: Induction of apoptosis in human HL60 cells assessed as early apoptotic cells at 3 uM after 24 hrs by AnnexinV-FITC/propidium iodide staining-based flow cytometry (reference value: 1.6%); format: functional; outline: as §4
[19] = test system: HL-60; assay: Induction of apoptosis in human HL60 cells assessed as externalization of phosphotidylserine at 3 uM after 24 hrs by AnnexinV-FITC/propidium iodide staining-based flow cytometry; format: functional, cell-based; outline: as §4
[20] = test system: HL-60; assay: Induction of apoptosis in human HL60 cells assessed as DNA fragmentation at 3 uM after 24 hrs by […]; format: functional, cell-based
[21] = test system: HL-60; assay: Induction of apoptosis in human HL60 cells assessed as nuclear chromatin fragmentation after 6 hrs by Hoechst 33258 staining-based fluorescence microscopy; format: functional, cell-based
[22] = test system: HL-60; assay: Induction of apoptosis in human HL60 cells assessed as nuclear chromatin condensation after 6 hrs by Hoechst 33258 staining-based fluorescence microscopy; format: functional, cell-based
[23] = test system: HL-60; assay: Cell cycle arrest in human HL60 cells assessed as accumulation at S phase at 3 uM after 24 hrs by […]propidium iodide staining-based flow cytometry (reference value: 32%); format: functional
[24] = test system: HL-60; assay: Cell cycle arrest in human HL60 cells assessed as accumulation at Sub-G1 phase at 3 uM after 24 hrs by […]propidium iodide staining-based flow cytometry (reference value: 4%); format: functional
[25] = test system: HL-60; assay: Induction of apoptosis in human HL60 cells assessed as hypodiploid cells at 3 uM after 24 hrs by flow cytometry (reference value: 4.4 +/- 0.8%); format: functional
[26] = test system: U-937; assay: Cytotoxicity against human U937 cells overexpressing Bcl-2 protein after 72 hrs by MTT assay; format: functional, cell-based; conditions: U-937, 72 h
[27] = test system: SK-MEL-1; assay: Cytotoxicity against human SK-MEL-1 cells after 72 hrs by MTT assay; format: functional, cell-based; conditions: SK-MEL-1, 72 h
Outline: (§5)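 MTT assay: 1 × 10^4 exponentially growing cells per well incubated 72 h over a range of compound concentrations; MTT 0.5 mg/mL for 4 h at 37 °C, then 10% SDS in 0.05 M HCl overnight at room temperature in the dark; absorbance at 570 nm. Leukemia and SK-MEL-1 lines grown in RPMI 1640, MCF-7 in DMEM, both with 10% heat-inactivated FBS. IC50 given as mean ± SEM of 3–5 independent experiments, each in triplicate.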

[28] = test system: MCF7; assay: Cytotoxicity against human MCF7 cells after 72 hrs by MTT assay; format: functional, cell-based; conditions: MCF7, 72 h; outline: as §5
[29] = test system: MOLT-3; assay: Cytotoxicity against human MOLT3 cells after 72 hrs by MTT assay; format: functional, cell-based; conditions: MOLT-3, 72 h; outline: as §5
[30] = test system: U-937; assay: Cytotoxicity against human U937 cells after 72 hrs by MTT assay; format: functional, cell-based; conditions: U-937, 72 h; outline: as §5
[31] = test system: HL-60; assay: Cytotoxicity against human HL60 cells after 72 hrs by MTT assay; format: functional, cell-based; conditions: HL-60, 72 h; outline: as §5

Row | SMILES | Activity [1] | Activity [2] | Activity [3] | Activity [4] | Activity [5] | Activity [6] | Activity [7] | Activity [8] | Activity [9] | Activity [10] | Activity [11] | Activity [12] | Activity [13] | Activity [14] | Activity [15] | Activity [16] | Activity [17] | Activity [18] | Activity [19] | Activity [20] | also measured
1 | CC(=O)O[C@H]1C2=C(C(=O)C(OC(=O)c3ccc(Cl)cc3)=C(C(C)C)C2=O)[C@@]2(C)CCCC(C)(C)[C@@H]2[C@@H]1O | inactive | Active | Active | Active | Active | Active | Active | Active | Active | Active | tde | Active | Active | Active | Active | inactive | 28.8% | 28.8% | Active | Active | Activity [21]: Active; Activity [22]: Active; Activity [23]: 23%; Activity [24]: 32%; Activity [25]: 40.4%; IC50 [26]: 1.1 µM; IC50 [27]: 4 µM; IC50 [28]: 2.9 µM; IC50 [29]: 1.4 µM; IC50 [30]: 1.1 µM; IC50 [31]: 2.4 µM
2 | CC(=O)O[C@H]1C2=C(C(=O)C(OC(=O)c3ccccc3)=C(C(C)C)C2=O)[C@@]2(C)CCCC(C)(C)[C@@H]2[C@@H]1OC(=O)c1ccccc1 | inactive | Active | Active | Active | Active | Active | Active | inactive | Active | Active | tde | Active | Active | Active | Active | Active | 20.7% | 20.7% | Active | Active | Activity [21]: Active; Activity [22]: Active; Activity [23]: 16%; Activity [24]: 40%; Activity [25]: 48%; IC50 [26]: 0.6 µM; IC50 [27]: 3.1 µM; IC50 [28]: 25.5 µM; IC50 [29]: 6.9 µM; IC50 [30]: 1.8 µM; IC50 [31]: 3.6 µM
3 | COc1ccc(C(=O)OC2=C(C(C)C)C(=O)C3=C(C2=O)[C@@]2(C)CCCC(C)(C)[C@@H]2[C@H](O)[C@H]3OC(C)=O)cc1 | inactive | Active | Active | Active | Active | Active | Active | Active | Active | Active | tde | Active | Active | Active | Active | inactive | 30.2% | 30.2% | Active | Active | Activity [21]: Active; Activity [22]: Active; Activity [23]: 21%; Activity [24]: 28%; Activity [25]: 34.5%; IC50 [26]: 2.1 µM; IC50 [27]: 7.2 µM; IC50 [28]: 3.1 µM; IC50 [29]: 1.5 µM; IC50 [30]: 1.4 µM; IC50 [31]: 2.7 µM
